The source of these data is ChEMBL document CHEMBL3526066, “In vitro metabolism of 17-(dimethylaminoethylamino)-17-demethoxygeldanamycin in human liver microsomes” (Drug Metab Dispos, 2011).

Holding throughout (assay type): ADME
Data set [1] has as its system Liver microsome. The experiment in a line: Drug level in boiled human liver microsomes treated with geldanamycin after 2 hrs. The essentials:
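Substrate (5 µM final) was incubated at 37°C with HLMs (1 mg/ml; boiled HLMs as negative control) in 0.1 M phosphate buffer with 3.3 mM MgCl2 and 1 mM β-NADPH, with or without 5 mM reduced GSH. Aliquots were taken at 1, 5, 10, 15, 30, 45, 60 and 120 min and quenched with ice-cold acetonitrile containing internal standard. Samples were analysed by LC-MS/MS, with values given as percent of the analyte/internal-standard peak area ratio at 1 min.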

Data set [2] has as its system Liver microsome. Nature of the data set: Drug level in human liver microsomes treated with 1 uM 17-DMAG by liquid chromatography-tandem mass spectrometry in presence of 1 uM quinidine CYP2D6 inhibitor. The essentials:
(§1)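 Pooled HLMs in 0.1 M phosphate buffer pH 7.4 with 1 mM β-NADPH, 3.3 mM MgCl2 and the selective inhibitor were preincubated 3 min at 37°C in a shaking water bath. 17-DMAG (1 µM final) was then added and incubated 20 min at 37°C, with parallel no-inhibitor controls. M1, M2, M3, M4 and M6 were quantified by LC-MS/MS MRM. Inhibition was taken as the ratio of metabolite formed with versus without inhibitor.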

Data set [3] deals with Liver microsome. Nature of the data set: Drug level in human liver microsomes treated with 1 uM 17-DMAG by liquid chromatography-tandem mass spectrometry in presence of 1 uM tranylcypromine CYP2A6 inhibitor. The essentials:
as §1

Data set [4] concerns Liver microsome. The experiment in a line: Drug level in human liver microsomes treated with 1 uM 17-DMAG by liquid chromatography-tandem mass spectrometry in presence of 10 uM diethyldithiocarbamate CYP2E1 inhibitor. The essentials: as §1
In data set [5] the test system is Liver microsome. Nature of the data set: Retention time in human liver microsomes treated with 10 uM […] after 2 hrs by liquid chromatography-tandem mass spectrometry. The essentials: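 17-DMAG (10 µM initial) was incubated with HLMs (1 mg/ml) in 0.1 M phosphate buffer with 3.3 mM MgCl2 and 1 mM β-NADPH at 37°C for 2 h alongside negative controls, then quenched with ice-cold acetonitrile. Samples were run on a C18 column with a 0.1% formic acid/ammonium formate–acetonitrile gradient (10–90% B in 10 min) using MS full scan, MRM, EPI and MS3 scans.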

The test system of data set [6] is Liver microsome. The experiment in a line: Drug level in human liver microsomes treated with 1 uM 17-DMAG by liquid chromatography-tandem mass spectrometry in presence of 10 uM ticlopidine CYP2B6 inhibitor. The essentials: as §1
Data set [7] relates to Liver microsome. The experiment in a line: Drug level in human liver microsomes treated with 1 uM 17-DMAG by liquid chromatography-tandem mass spectrometry in presence of 10 uM alpha-naphthoflavone CYP1A2 inhibitor. The essentials:
as §1

For data set [8], the system named is Liver microsome. Nature of the data set: Drug level in human liver microsomes treated with 1 uM 17-DMAG by liquid chromatography-tandem mass spectrometry in presence of 1 uM quercetin CYP2C8 inhibitor. The essentials:
as §1

Data set [9] deals with Cytochrome P450 3A4 (Homo sapiens, UniProt P08684). Nature of the data set: Drug level assessed as human recombinant CYP3A4-mediated oxidative metabolism treated with 1 uM 17-DMAG after 30 mins by liquid chromatography-tandem mass spectrometry. The settings on record: recombinant enzyme, 0.5 h. The essentials:
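Recombinant human P450 (E. coli-expressed, coexpressed with cytochrome b5), 20 pmol per 200 µl incubation with 0.2 mg reduced β-NADPH and 3.3 mM MgCl2 in 0.1 M phosphate buffer pH 7.4. Preincubated at 37°C in a shaking water bath, then 1 µM 17-DMAG added. E. coli control microsomes lacking P450 cDNA served as negative control. Metabolite (M1–M4, M6) formation rates were read by LC-MS/MS MRM and expressed as percent of the CYP3A4 rate.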

The test system of data set [10] is Liver microsome. Nature of the data set: Drug level in human liver microsomes treated with 1 uM 17-DMAGby liquid chromatography-tandem mass spectrometry in presence of 1 uM sulfaphenazole CYP2C9 inhibitor. The essentials:
as §1

The test system of data set [11] is Liver microsome. Nature of the data set: Drug metabolism in human liver microsomes assessed as (4E,6Z,8S,9S,10E,12S,13R,14S,16R)-19-(2-(dimethylamino)ethylamino)-8,13-dihydroxy-14-methoxy-4,10,12,16-tetramethyl-3,20,22-trioxo-2-azabicyclo[16.3.1]docosa-1(21),4,6,10,18-pentaen-9-yl carbamate formation at 1 uM 17-DMAG by liquid chromatography-tandem mass spectrometry in presence of 1 uM ketoconazole CYP3A inhibitor.

Sequence of Cytochrome P450 3A4 (P08684 whole entry): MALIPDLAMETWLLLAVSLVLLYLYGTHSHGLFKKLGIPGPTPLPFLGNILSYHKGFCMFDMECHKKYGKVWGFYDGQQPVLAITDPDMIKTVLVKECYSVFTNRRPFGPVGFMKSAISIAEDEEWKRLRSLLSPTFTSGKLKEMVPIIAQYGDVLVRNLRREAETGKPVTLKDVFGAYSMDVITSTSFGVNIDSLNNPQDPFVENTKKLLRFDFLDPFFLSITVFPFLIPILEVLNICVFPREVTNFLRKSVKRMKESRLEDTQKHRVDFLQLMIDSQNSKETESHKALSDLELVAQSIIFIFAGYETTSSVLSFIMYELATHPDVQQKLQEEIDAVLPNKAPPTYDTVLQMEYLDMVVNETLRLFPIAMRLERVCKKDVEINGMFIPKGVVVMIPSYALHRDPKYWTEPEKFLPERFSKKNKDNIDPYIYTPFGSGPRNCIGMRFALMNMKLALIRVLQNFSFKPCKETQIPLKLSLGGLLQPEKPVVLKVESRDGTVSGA

Regarding `COc1c(O)cc2c(O)c1C[C@@H](C)C[C@H](OC)[C@H](O)[C@@H](C)/C=C(\C)[C@H](OC(N)=O)[C@@H](OC)/C=C\C=C(/C)C(=O)N2`, the Drug metabolism result in data set [1] is recorded as “metabolite_detected”.

For the molecule `CO[C@H]1/C=C\C=C(/C)C(=O)NC2=CC(=O)C(NCCN(C)C)=C(C[C@@H](C)C[C@H](OC)[C@H](O)[C@@H](C)/C=C(\CO)[C@@H]1OC(N)=O)C2=O`, the Drug metabolism result in data set [2], in data set [3], in data set [4], in data set [6], in data set [7] and in [8] was “metabolite_detected” each time. Besides, the Drug metabolism entry in data set [9] and in [10] was “metabolite_detected” each time. The molecule further yielded a Retention_time in data set [5] of 8.21 min.

On to `CO[C@H]1/C=C\C=C(/C)C(=O)NC2=CC(=O)C(NC(O)CN(C)C)=C(C[C@@H](C)C[C@H](OC)[C@H](O)[C@@H](C)/C=C(\C)[C@@H]1OC(N)=O)C2=O` (some centres undefined), for which the Drug metabolism entry in data set [2], in data set [3], in [4], in [6], in [7] and in data set [8] was “metabolite_detected” throughout. Further, the Drug metabolism entry in data set [9] and in [10] was “metabolite_detected” throughout. Besides, the Retention_time in data set [5] turned out to be 9.04 min.

On to `CO[C@H]1/C=C\C=C(/C)C(=O)NC2=CC(=O)C(NCCN(C)C)=C(C[C@@H](C)C[C@H](O)[C@H](O)[C@@H](C)/C=C(\C)[C@@H]1OC(N)=O)C2=O`, for which the Drug metabolism result in data set [2], in [3], in data set [4], in data set [6], in data set [7] and in data set [8] was “metabolite_detected” in each case. Moreover, the Drug metabolism entry in data set [9] and in data set [10] was “metabolite_detected” throughout. This molecule also had a Retention_time in data set [5] of 7.57 min.

On to `CO[C@H]1C[C@H](C)CC2=C(NCCN(C)C)C(=O)C=C(NC(=O)/C(C)=C/C=C\[C@H](O)[C@@H](OC(N)=O)/C(C)=C/[C@H](C)[C@H]1O)C2=O`, for which the Drug metabolism result was “metabolite_detected” in [2]; “metabolite_detected” in data set [3]; “metabolite_not_detected” in [11]; “metabolite_detected” in data set [4]; “metabolite_detected” in data set [6]; “metabolite_detected” in data set [7]. Moreover, the Drug metabolism result in data set [8], in data set [9] and in data set [10] was “metabolite_detected” in each case. The molecule also returned a Retention_time in data set [5] of 7.13 min.

`CO[C@H]1/C=C\C=C(/C)C(=O)NC2=CC(=O)C(/N=C/CN(C)C)=C(C[C@@H](C)C[C@H](OC)[C@H](O)[C@@H](C)/C=C(\C)[C@@H]1OC(N)=O)C2=O` gave a Retention_time in data set [5] of 8.4 min.
